Measured values as given in ChEMBL document CHEMBL4610015, “Scaffold-hopping identifies furano[2,3-d]pyrimidine amides as potent Notum inhibitors” (Bioorg Med Chem Lett, 2020).

Key:
[1] = Apparent permeability across apical to basolateral membrane in dog MDCK-MDR1 cells; format: ADME, cell-based, Canis lupus familiaris
[2] = Apparent permeability across basolateral to apical membrane in dog MDCK-MDR1 cells; format: ADME, cell-based, Canis lupus familiaris
[3] = Intrinsic clearance in mouse liver microsomes; format: ADME, Microsome; conditions: read-out: CLH
[4] = Efflux ratio of apparent permeability in dog MDCK-MDR1 cells; format: ADME, cell-based, Canis lupus familiaris
[5] = target: T1, Palmitoleoyl-protein carboxylesterase NOTUM (Homo sapiens, UniProt Q6P988, C330S); format: cell-based
[6] = Stability of the compound in citrate buffer at pH 4 measured up to 24 hrs by UPLC-MS analysis; format: physicochemical; conditions: pH 4, 24 h
Method in brief: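 Incubated in 0.1 M citrate buffer at pH 4 and sampled at several time points up to 24 h. The parent amide was monitored by UPLC-MS.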

[7] = target: T1, Palmitoleoyl-protein carboxylesterase NOTUM; format: ADME, cell-based; conditions: 72 h

T1 sequence (Q6P988 20-496 C330S limits assumed): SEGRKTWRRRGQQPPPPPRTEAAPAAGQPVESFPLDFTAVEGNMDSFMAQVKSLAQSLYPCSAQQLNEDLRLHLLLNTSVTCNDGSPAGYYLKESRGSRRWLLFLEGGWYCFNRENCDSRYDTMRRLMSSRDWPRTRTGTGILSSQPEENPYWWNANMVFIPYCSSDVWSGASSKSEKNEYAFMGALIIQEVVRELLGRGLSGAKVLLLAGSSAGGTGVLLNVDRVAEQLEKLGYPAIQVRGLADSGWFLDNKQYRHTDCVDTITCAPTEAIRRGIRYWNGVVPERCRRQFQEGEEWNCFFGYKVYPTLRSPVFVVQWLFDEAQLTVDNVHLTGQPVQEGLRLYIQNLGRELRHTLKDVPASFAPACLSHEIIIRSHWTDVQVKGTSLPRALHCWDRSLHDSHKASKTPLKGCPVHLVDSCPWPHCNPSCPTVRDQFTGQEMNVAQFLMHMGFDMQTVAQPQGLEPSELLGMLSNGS

SMILES | Papp A→B [1] [×10⁻⁶ cm/s] | Papp B→A [2] [×10⁻⁶ cm/s] | microsomal CLint [3] [µL/min/mg] | efflux ratio [4] | IC50 [5] [nM] | Stability [6] | Stability [7]
O=C1CN(C(=O)CSc2ncnc3c(C4CC4)c(Cl)sc23)CCN1 | 7.9 | 65 | 24 | 8.2 |  |  | 
Cc1sc2ncnc(SCC(=O)O)c2c1Cl |  |  |  |  | 3 |  | 
O=C1CN(C(=O)CSc2ncnc3c(C4CC4)c(Cl)sc23)CN1 | 3.8 | 14 | 19 | 3.7 |  |  | 
Cc1sc2ncnc(SCC(=O)N3CCn4cnnc4C3)c2c1Cl |  |  |  |  |  | Stable | Stable
O=C(CSc1ncnc2c(C3CC3)c(Cl)sc12)N1CCn2cnnc2C1 | 0.95 | 93 | 29 | 98 | 1.1 |  | 

Further lines, results first:

Papp A→B [1] [×10⁻⁶ cm/s] | Papp B→A [2] [×10⁻⁶ cm/s] | microsomal CLint [3] [µL/min/mg] | efflux ratio [4] | IC50 [5] [nM] | Stability [6] | Stability [7] | SMILES
40 | 38 | > 500 | 0.95 |  |  |  | O=C(CSc1ncnc2c(C3CC3)c(Cl)sc12)N1CCOCC1
 |  |  |  |  | Stable | Stable | Cc1sc2ncnc(SCC(=O)N3CC(=O)N(C)C3)c2c1Cl
